From ChEMBL document CHEMBL4513216, “Probing the Open Global Health Chemical Diversity Library for Multistage-Active Starting Points for Next-Generation Antimalarials” (ACS Infect Dis, 2020) come the findings set out here.

A short description of the series: Toxicity liver stage against HepG2, at 10uM. The format is cell-based. The arrangement: test concentration 10 uM, cell line HepG2-A16-CD81EGFP. The conditions noted are these: human, HepG2-A16-CD81EGFP cells; read-out: INHIBITION
In a few lines: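 Uninfected HepG2-A16-CD81EGFP cells, 3 × 10^3 per well, 1536-well, plated on prespotted compound at 10 μM final, parasite-free screening media added to match infected plates; puromycin 10 μM positive, DMSO 0.5% negative; run in parallel with 48 h PbLuc assay at 37 °C, 5% CO2; viability by CellTiter-Glo luminescence, normalized to controls.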
For `NC(=O)CN1CCCC(C(=O)N2CCC(O)(Cc3ccccc3)CC2)C1` (centres undefined), the cytotoxicity at 10 µM was -7.36%.
Then `COCCNS(=O)(=O)c1ccc(Cl)c(C(=O)N(C)Cc2sccc2C)c1`, with -7.53%; and `CC(O)CN1CCC(CN(C)Cc2ccc(C#N)cc2)CC1` (centres undefined), with 0.788%.
In the case of `Cc1n[nH]c(C2CN(C(=O)COCC(F)(F)F)CCO2)n1` (centres undefined) it was 1.26%; in that of `COc1ccc([C@@H]2CN(Cc3ccncc3)C[C@H]2c2cc[nH]n2)cc1`, -4.96%; in that of `COc1ccc2[nH]c(CNc3cc(C4CCNCC4)nc(C)n3)cc2c1`, -13.4%.
As to `Cc1nn(C)cc1CN(C)C(=O)c1ccncc1`, the cytotoxicity at 10 µM was -5.51%.
Then `COCCN(Cc1nccs1)C(=O)c1cc(-c2ccc(C)o2)n[nH]1`, with 6.23%.
In the case of `Cn1cc(N2CCC(NC(=O)c3ccccc3F)C2=O)cn1` (centres undefined) it was -1.26%; in that of `CCC(C)N(Cc1cccnc1)Cc1cc2c(cc1Cl)OCO2` (centres undefined), 6.16%.
Then `C=C(C)CN(CC)C(=O)c1cc(Cl)ccc1NS(C)(=O)=O`, with 7.17%; and `CCCn1nccc1S(=O)(=O)N1CCC2(CCCN(C(C)C)C2=O)C1` (centres undefined), with 5.96%; and `Cc1ccc(-n2nnc(CC(=O)N3CCN(C(C)C)CC3)c2C)cc1`, with -3.36%.
In the case of `COCCN1CC(c2nc(CC3CCN(C)CC3)no2)CCC1=O` (centres undefined), the cytotoxicity at 10 µM amounted to 2.06%.
In the case of `COc1ccc(C(=O)N2CCOCC2c2[nH]ncc2C)cc1F` (centres undefined) it was 2.21%; in that of `O=C(CSc1ccccc1)N1CCc2c(ncnc2N2CCOCC2)C1`, -7.15%; in that of `Cc1nc(C)c(C)c(NCc2cnn3cccnc23)n1`, 15.5%.
On to `O=C(NCc1ccccc1CN1CCOCC1)Nc1nncs1`, for which the cytotoxicity at 10 µM is 14.3%.
Then `CC(NCc1cnc(C2CCC2)s1)c1ccccc1-n1cccn1` (centres undefined), with 0.33%.
In the case of `COCCNC(=O)[C@@H]1CC[C@@H]2[C@@H](CCN2c2ncc(F)cn2)O1` it was -0.554%; in that of `CN1CCC(N[C@@H]2CO[C@H](CNC(=O)Nc3ccccc3)[C@H]2O)CC1`, 6.31%.
On to `Cc1ncc(CN2CCC(n3cc(-c4ccc(F)cc4)nn3)CC2)cn1`, for which the cytotoxicity at 10 µM is 5.48%.
`Cc1cccc(N2CCN(C(=O)CN3CCC(C(N)=O)CC3)CC2)c1`: the cytotoxicity at 10 µM worked out at 4.52%.
Then `Cc1occc1C(=O)N1CCCC2(CCN(c3ccsc3)C2=O)C1` (centres undefined), with -70.7%; and `Cc1noc(CCCc2nc(C3CCOC3)no2)n1` (centres undefined), with 3.5%; and `Cc1nnc(SCc2cc(=O)n3c4c(sc3n2)CCCC4)[nH]1`, with -9.67%.
Then `Cc1ccc(C2(C(=O)N3CCC(n4cc(C(C)O)nn4)CC3)CC2)cc1` (centres undefined), with -2.26%.
Consider `CCOC(=O)NC(CNC(=O)c1ncccn1)CC(C)C` (centres undefined), for which the cytotoxicity at 10 µM was -4.92%.
Then `Cc1cnn(C2CCCN(C(=O)c3ccc(NC4CC4)nc3)C2)c1` (centres undefined), with -19.6%; and `COCCNC(=O)c1nc(-c2cn(C)cn2)n2ccccc12`, with -104%; and `Cc1cc(S(=O)(=O)N(CC(N)=O)CC(C)C)ccc1Br`, with -10.1%.
Then `O=C1[C@H]2CN(Cc3ccncc3)C[C@H]2CN1c1cncnc1`, with -0.748%.
In the case of `Cn1cc(CN2CCC[C@]3(C[C@H](Oc4ccccn4)CO3)C2)cn1` it was 5.44%.
Regarding `CCc1nnc2n1CCN(C=C1NN=C(c3occc3C)O1)C2`, the cytotoxicity at 10 µM was -10%.
Then `COC(=O)C(CNC(=O)Nc1cn[nH]c1)Cc1cccc(C)c1` (centres undefined), with 1.37%.
In the case of `CO[C@@H]1CCN(Cc2ccccn2)[C@@H]2CN(Cc3ccco3)C[C@@H]21` it was 6.73%; in that of `CS(=O)(=O)NCC(=O)N1CCCC1c1noc(C2CC2)n1` (centres undefined), 14.2%.
For `O=C(c1ccn(-c2cccc(F)c2)n1)N1CCN(CC2CC2)CC1`, the cytotoxicity at 10 µM was -7.54%.
Turning to `Cc1ccccc1NS(=O)(=O)c1ccc(C(=O)O)cc1F`, the cytotoxicity at 10 µM worked out at 7.94%.
Then `COc1cc(CN2CC(=O)N(c3ccc(C)cc3)CC2C)cc(OC)c1` (centres undefined), with 1.28%.
In the case of `Cc1nc(C2CCCN(C(=O)c3ccnc(N(C)C)c3)C2)no1` (centres undefined) it was -4.77%; in that of `CC(NC(=O)C1CN(c2ncnc3c2nnn3C)C1)c1ccccc1` (centres undefined), 2.8%.
Then `CCC(O)CNC(=O)c1coc(COc2ccc3sc(C)nc3c2)n1` (centres undefined), with 16.3%; and `CC1CCC(NC(=O)NCC(C)(C)CCS(C)(=O)=O)CC1` (centres undefined), with 9.61%; and `Cc1cc(NC(=O)CN2CCOC(CN(C)C)C2)n(C)n1` (centres undefined), with 0.894%.
As for `Cc1ccc(CN2CC[C@@H](N3CCOCC3)[C@@H]2Cc2cccnc2)o1`, the cytotoxicity at 10 µM amounted to 9.55%.
Turning to `CC(C)(C)C(=O)Cn1nc(-c2ccccc2F)ccc1=O`, the cytotoxicity at 10 µM is -8.46%.
In the case of `CN(C)C1CCCN(C(=O)NCCNC(=O)C2CCCC2)C1` (centres undefined) it was -7.4%; in that of `Cc1cccc(CN2CC[C@@H]3O[C@@H](C(=O)N4CCN(C)CC4)C[C@@H]32)c1`, 8.01%.
Then `Cc1nn(C)c2c(=O)n(Cc3ccc(Cl)cc3)nnc12`, with -3.02%; and `CC(=O)N1CCCC(c2nnc3n2CCN(C(=O)C2CCCCC2)C3)C1` (centres undefined), with 0.685%; and `CSCc1noc(Cn2ccc3ccccc3c2=O)n1`, with 3.63%.
Then `CCN(CC)CCN1CC[C@H]2OCC[C@@]2(C(=O)N2CCOCC2)C1`, with 4.64%; and `Cc1cccc(OC2CCN(C(=O)NCCn3ccnc3)CC2)c1C`, with 0.856%.
Consider `CN(Cc1ccco1)C[C@H]1OC[C@@H]2CCN(Cc3cccnc3)C[C@@H]21`, for which the cytotoxicity at 10 µM is -7.9%.
In the case of `Cc1ccc(-c2cc(N)c(=O)n(C(C)C(N)=O)n2)o1` (centres undefined) it was -1.89%.
In the case of `CCc1ccccc1OCCN(C)C(=O)CCN1CCCCO1` it was -57.1%.
In the case of `Cn1cc(C(C)(O)CNC(=O)c2ccc(Br)s2)cn1` (centres undefined) it was -52.7%.
Turning to `CN(Cc1nc(CC2CC2)no1)CC1COc2ccccc2O1` (centres undefined), the cytotoxicity at 10 µM was -3.89%.
As for `O=C(CCc1c(F)cccc1F)NS(=O)(=O)c1ccc2c(c1)OCCO2`, the cytotoxicity at 10 µM is -4.71%.
In the case of `CCc1noc(C)c1C(=O)NCc1cc[nH]n1` it was 3.44%; in that of `CC(=O)N(Cc1ncc(C(C)C)o1)C1CCN(Cc2nccn2C)C1` (centres undefined), -3.81%; in that of `CN(C)c1cc(C(=O)N2CCN(S(C)(=O)=O)CC2)ccn1`, -4.46%.
In the case of `Cc1ccc(S(=O)(=O)N2C[C@@H]3CCN[C@@H]3C2)cc1` it was 2.94%; in that of `O=C(CCc1cccc(Cl)c1)NS(=O)(=O)Cc1ccon1`, 8.76%; in that of `CC(=O)N1CCN([C@@H]2CC[C@@H](NC(=O)c3ccc(C)nc3)[C@H]2O)CC1`, -3.08%.
In the case of `CCN(C)S(=O)(=O)N(CC)Cc1cccc(-c2ccncc2)c1` it was -11.5%; in that of `CCn1cnnc1CNC(=O)N1CCN(c2ccccc2Cl)CC1`, -0.502%; in that of `COC(=O)c1sccc1S(=O)(=O)N1CCC(Oc2cnccn2)CC1`, 9.32%.
As for `CCOc1ccnc(N2CCN(C(=O)c3ccoc3)CC2)n1`, the cytotoxicity at 10 µM was -6.1%.
Then `Cc1cc(CN2CC[C@@H]3[C@@H](CCC(=O)N3CCc3c[nH]cn3)C2)oc1C`, with -0.466%; and `O=C(N1CCCO1)[C@@]12CCO[C@@H]1CCN(C1CCCCC1)C2`, with -5.23%.
Then `O=C(CCCOCc1ccccc1)N1CCCC1c1ccccn1` (centres undefined), with -14.4%; and `Cc1cc(C(C)(O)CNC(=O)c2ccc(Br)o2)c(C)o1` (centres undefined), with -0.159%.
Then `COc1ccc(N(C)Cc2nc3c(cnn3C)c(=O)[nH]2)cc1OC`, with -10.7%; and `CCCn1ncc(C(=O)NC(C)c2c(C)nn(CC)c2C)c1C` (centres undefined), with 9.91%.
Take `CS(=O)(=O)CCCNC(=O)NC1CC(c2cccc(Cl)c2)C1` (centres undefined): the cytotoxicity at 10 µM is -3.17%.
In the case of `COC[C@]12COC[C@H]1CN(Cc1ccc3c(c1)OCO3)C2` it was -108%; in that of `CN(CC1(CO)CCOCC1)[C@@H]1c2ccccc2C2(CCNCC2)[C@H]1O`, -6.87%; in that of `Cn1cccc1CN1CCC2(CC1)CCN(C(=O)c1cnccn1)CC2`, -147%.
Then `CN1CCc2onc(CNc3ncccn3)c2C1`, with 1.58%; and `CCN(CC)Cc1ccc(CNC(=O)C(C)(C)n2cc(Br)cn2)cc1`, with 33.6%.
In the case of `Cc1cc2n(n1)CC(CNCc1ccc(Oc3ccccc3)nc1)CN2` (centres undefined) it was -10.1%; in that of `NC(=O)Cn1cc(NC(=O)NCC2CCN(c3ccccc3)C2)cn1` (centres undefined), 1.95%; in that of `CCOCCNC1(c2ccc(Cl)cc2)CCOCC1`, -3.75%.
For the compound `Cc1nc(C)n(CC2CN(Cc3nc4ccccc4s3)CCO2)n1` (centres undefined), the cytotoxicity at 10 µM is 44.4%.
As for `Cn1c(CN2CCCC2)nnc1C1CCCN(C(=O)C2CCOCC2)C1` (centres undefined), the cytotoxicity at 10 µM was -17%.
Then `CC(NC(=O)N1CCCN(CC(F)F)CC1)c1ccco1` (centres undefined), with -6.03%.
Then `Cc1cc(C)n(C2CCCN(C(=O)CN(C)C3CC3)C2)n1` (centres undefined), with -1.91%; and `Cn1cnc(S(=O)(=O)NCCN2CCCCCC2=O)c1Cl`, with -14.2%.
For the compound `N#CCCN(CCC#N)C(=O)CN(C1CC1)C1CCc2ccccc21` (centres undefined), the cytotoxicity at 10 µM came to 5.92%.
Then `Cc1noc(C)c1C(C)C(=O)N1CCCN(Cc2cscn2)CC1` (centres undefined), with -4.28%; and `Cc1cc(C)n(-c2ccc(C(C)NS(N)(=O)=O)cc2)n1` (centres undefined), with -7.76%; and `COc1ncccc1C(=O)N1CCn2c(COCC3CC3)cnc2C1C` (centres undefined), with -1.03%.
